In data set [1] the test system is Human-adipose-derived stem cells (hADSCs). Description: Live/dead assay of cells cultured on the hydrogels. Conditions: 4 days in culture, live/dead staining. Type of data set: cell-based. The gist of the method: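 GdL-formed gels at 1:0, 4:1, 1:1, 1:4 and 0:1 PA-E3/DBS-COOH were cross-linked with 50 mM CaCl2 and PBS-washed to pH 7. hADSCs were seeded at 5000 cells/mL and cultured 4 days at 37 °C, 5% CO2, with tissue-culture plastic as reference. Stained 30 min with calcein AM (live, green) and ethidium homodimer-1 (dead, red); imaged by confocal microscopy.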

The conditions of data set [2]: aqueous; cited from earlier work.
Data set [3] is described as follows: Optical appearance of the hydrogels. Type of data set: physicochemical. The settings on record: 10 mM gelator, gelation by GdL acidification overnight; visual. The gist of the method: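 Gelators at 10 mM in PBS (pH 7.4) were dissolved with 0.5 M NaOH (to pH 9), either singly or mixed at 100/0, 80/20, 50/50, 20/80 and 0/100 molar % (10 mM total). Solutions were shaken with GdL (4 mg per vial) until dissolved, then left overnight to gel.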

The next data set addresses proteinase K (Parengyodontium album, UniProt P06873). The data set can be described thus: Hydrogel weight loss in proteinase K solution or PBS. Type of data set: in vitro ADME. The settings on record: PBS 1× without enzyme, 37 °C, 22 days. The method, boiled down: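 Gels (10 mM PA-E3, 10 mM DBS-COOH, or 5 mM/5 mM mixture) formed by GdL acidification, soaked 1 h in PBS, then incubated at 37 °C in proteinase K (5 mg/mL in PBS) or PBS 1× alone; solutions renewed after each weighing at intervals up to 22 days; weight loss = (Wf – Wi)/Wi × 100 versus initial weight.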

This is an account of results in article PMC6792223 (Chemistry of Materials, 2019).

Sequence of proteinase K (P06873 106-384, species assumed): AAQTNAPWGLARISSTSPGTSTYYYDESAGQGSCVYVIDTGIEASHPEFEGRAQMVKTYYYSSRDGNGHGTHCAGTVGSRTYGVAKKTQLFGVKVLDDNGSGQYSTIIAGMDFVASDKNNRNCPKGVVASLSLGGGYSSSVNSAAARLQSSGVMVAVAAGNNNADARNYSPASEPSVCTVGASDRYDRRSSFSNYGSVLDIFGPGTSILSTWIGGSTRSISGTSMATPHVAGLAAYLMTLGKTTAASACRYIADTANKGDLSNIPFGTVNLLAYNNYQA

Take `O=C(O)c1ccc([C@@H]2OC[C@@H]3O[C@H](c4ccc(C(=O)O)cc4)O[C@H]([C@H](O)CO)[C@@H]3O2)cc1` [DBS-COOH]: the “Live cell coverage of hydrogel” value in data set [1] (confocal imaging) is recorded as “fully covered with live cells”. Further, in data set [1] (qualitative comparison), the “Cell viability on hydrogel compared with PA-E3 hydrogels” value is reported as “more viable”. Moreover, in data set [2], the “pKa of the terminal carboxylic acid” value is listed as 4–5. In addition, the “Optical appearance of hydrogel (transparency)” value in data set [3] is recorded as “translucent”.

“CH3-(CH2)14-CONH-VVVAAAEEE-CONH2 [PA-E3]”: the “Weight ratio of hydrogel in PBS” value on proteinase K is on record as “remained constant”. Also, the “pKa of the terminal carboxylic acid” value in data set [2] is 4–5. The “Optical appearance of hydrogel (transparency)” value in data set [3] was “optically transparent”.
